Consider 16 compounds from ChEMBL document CHEMBL2069263, “Synthesis and characterization of quinoline-based thiosemicarbazones and correlation of cellular iron-binding efficacy to anti-tumor efficacy” (Bioorg Med Chem Lett, 2012).

Data set [1] concerns SK-N-MC. The experiment in a line: Iron chelation activity in human SK-N-MC cells assessed as inhibition of 59Fe uptake from transferrin complex at 25 uM after 3 hrs by gamma scintillation counting relative to control. It is filed as functional. Also on record: scale not given: the % may be the effect or the level left. In outline: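 SK-N-MC cells were incubated with 59Fe-transferrin, with or without chelator, for 3 h at 37 °C and washed 4 times with ice-cold PBS. Internalized 59Fe was taken as the pronase-resistant fraction after pronase (1 mg/mL, 30 min, 4 °C) and counted by γ-scintillation. Uptake is expressed relative to control, mean ± SD of three experiments.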

Data set [2] concerns SK-N-MC. The experiment in a line: Antiproliferative activity against human SK-N-MC cells after 72 hrs by MTT assay. In kind it is functional, cell-based. In a few lines: (§1)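 Cells (SK-N-MC neuroepithelioma, HCT116 colon cancer p53+/+ or p53−/−, normal human dermal fibroblasts) were exposed to compounds for 72 h and proliferation was measured by standard methods. IC50 is reported as mean ± SD of three experiments.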
For orientation: Tetrazolium assays rely on reduction of a dye to a coloured formazan, in cell work by metabolically active cells.

Data set [3] in a line: Therapeutic index, ratio of IC50 for human NHDF cells to IC50 for human SK-N-MC cells. In kind it is cell-based. The conditions noted are these: NHDF cells and SK-N-MC cells, read-out: Ratio IC50. In a few lines: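 Ratio of NHDF IC50 to SK-N-MC IC50. Both IC50s come from anti-proliferative assays after a 72 h incubation with the chelator. Each IC50 is the mean ± SD of three experiments.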

Data set [4] has as its system HCT-116. Description: Antiproliferative activity against p53-deficient human HCT116 cells after 72 hrs by MTT assay. It is filed as functional, cell-based. The conditions noted are these: HCT-116, 72 h. In a few lines: as §1
Data set [5] relates to HCT-116. The experiment in a line: Antiproliferative activity against human HCT116 cells expressing p53 after 72 hrs by MTT assay. It is filed as functional, cell-based. The conditions noted are these: HCT-116, 72 h. In a few lines: as §1
The subject of a further data set is NHDF. The experiment in a line: Antiproliferative activity against human NHDF cells after 72 hrs by MTT assay. In kind it is cell-based. In outline: as §1
The subject of data set [6] is HCT-116. Description: Antiproliferative activity against human HCT116 cells expressing p53 assessed as cell survival at 1 nM after 9 days by clonogenic assay relative to control. In kind it is functional.
The test system of data set [7] is HCT-116. The experiment in a line: Antiproliferative activity against human HCT116 cells expressing p53 assessed as cell survival at 0.5 nM after 9 days by clonogenic assay relative to control. It is filed as functional.
Data set [8] relates to SK-N-MC. The experiment in a line: Iron chelation activity in human SK-N-MC cells assessed as cellular 59Fe released at 25 uM incubated for 3 hrs post 59Fe-transferrin-labeling by gamma scintillation counting. It is filed as functional. In a few lines:
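SK-N-MC cells were prelabeled with 59Fe-transferrin for 3 h at 37 °C and washed 4 times with ice-cold PBS. They were then reincubated for 3 h at 37 °C with or without chelator. Released 59Fe was counted by scintillation counting. Results are mean ± SD of three experiments.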

Data set [9] has as its system HCT-116. The experiment in a line: Antiproliferative activity against human HCT116 cells expressing p53 assessed as cell survival at 5 nM after 9 days by clonogenic assay relative to control. It is filed as functional.
Data set [10] deals with HCT-116. The experiment in a line: Antiproliferative activity against human HCT116 cells expressing p53 assessed as cell survival at 40 uM after 9 days by clonogenic assay relative to control. It is filed as functional.
Data set [11] concerns HCT-116. Description: Antiproliferative activity against human HCT116 cells expressing p53 assessed as cell survival at 20 uM after 9 days by clonogenic assay relative to control. In kind it is functional.
The test system of data set [12] is HCT-116. Description: Antiproliferative activity against p53-deficient human HCT116 cells assessed as cell survival at 50 uM after 9 days by clonogenic assay relative to control. In kind it is functional.
For data set [13], the system named is HCT-116. The experiment in a line: Antiproliferative activity against human HCT116 cells expressing p53 assessed as cell survival at 50 uM after 9 days by clonogenic assay relative to control. In kind it is functional.
Data set [14] deals with HCT-116. The experiment in a line: Antiproliferative activity against p53-deficient human HCT116 cells assessed as cell survival at 40 uM after 9 days by clonogenic assay relative to control. In kind it is functional.
Data set [15] deals with HCT-116. Description: Antiproliferative activity against human HCT116 cells expressing p53 assessed as cell survival at 25 uM after 9 days by clonogenic assay relative to control. In kind it is functional.
Data set [16] relates to HCT-116. The experiment in a line: Antiproliferative activity against p53-deficient human HCT116 cells assessed as cell survival at 25 uM after 9 days by clonogenic assay relative to control. In kind it is functional.
The test system of data set [17] is HCT-116. Description: Antiproliferative activity against human HCT116 cells expressing p53 assessed as cell survival at 30 uM after 9 days by clonogenic assay relative to control. In kind it is functional.
Data set [18] concerns HCT-116. Description: Antiproliferative activity against p53-deficient human HCT116 cells assessed as cell survival at 20 uM after 9 days by clonogenic assay relative to control. It is filed as functional.
Data set [19] relates to HCT-116. Description: Antiproliferative activity against p53-deficient human HCT116 cells assessed as cell survival at 30 uM after 9 days by clonogenic assay relative to control. It is filed as functional.

Structures are written as SMILES. Calls of active or inactive are those of the source. No cut-off for these calls is given here.

For the compound `CN(C)C(=S)N/N=C/c1ccc2ccccc2n1`, in the data set with SK-N-MC [1], the Activity is reported as 49%. Moreover, the IC50 (as a rule, the concentration that inhibits the measured activity by half) was found to be 0.81 µM in the data set with SK-N-MC [2], 0.37 µM in the data set with HCT-116 [4], 4.86 µM with HCT-116 [5] and 11.7 µM with NHDF. The selectivity ratio in [3] was determined as 14.
For `CN(C)C(=S)N/N=C(/c1ccccc1)c1ccccn1`, the “fold change (FC)” value in the data set on HCT-116 [6] was determined as 0.1273; in the data set on HCT-116 [7], 0.6762.
With `CCNC(=S)N/N=C/c1ccc2ccccc2n1`, the Activity in the data set on SK-N-MC [1] is on record as 49%. For the same compound, the half-inhibitory concentration (IC50) with SK-N-MC [2] was over 12.5 µM; in the data set with HCT-116 [4], 19.6 µM; with HCT-116 [5], 23.2 µM.
As to `CNC(=S)N/N=C/c1ccc2cccc(O)c2n1`, the Activity with SK-N-MC [1] came to 49%. Moreover, the IC50 in the data set with SK-N-MC [2] is over 12.5 µM; in the data set with HCT-116 [4], 2.17 µM; in the data set on HCT-116 [5], 1.71 µM; in the data set on NHDF it was over 25 µM. For the same compound, in the data set with SK-N-MC [8], the outcome was inactive.
Regarding `S=C(N/N=C/c1ccc2ccccc2n1)Nc1ccccc1`, the figures for the concentration for half-maximal inhibition (IC50) in the data set on SK-N-MC [2], with HCT-116 [4] and in the data set with HCT-116 [5] were over 12.5 µM, 21.4 µM and 22.3 µM, respectively. For the same compound, in the data set with SK-N-MC [8], the result was inactive.
In the case of `Oc1cccc2ccc(/C=N/NC(=S)Nc3ccccc3)nc12`, the Activity in the data set on SK-N-MC [1] was 49%. Moreover, the 50% inhibitory concentration (IC50) in the data set on SK-N-MC [2] was over 12.5 µM; in the data set on HCT-116 [4] it was 20.9 µM; in the data set on HCT-116 [5], 25 µM. In addition, in the data set on SK-N-MC [8], the outcome was inactive.
As for `Oc1ccc2cccnc2c1/C=N/NC(=S)Nc1ccccc1`, the Activity in the data set with SK-N-MC [1] is recorded as 49%. Moreover, the IC50 in the data set with SK-N-MC [2] is 1.63 µM; in the data set with HCT-116 [4], 18.6 µM; with HCT-116 [5] it was 16.3 µM; in the data set with NHDF, 14.9 µM.
Compound `CC(=O)N(O)CCCCCNC(=O)CCC(=O)N(O)CCCCCNC(=O)CCC(=O)N(O)CCCCCN` [DEFEROXAMINE] gave an IC50 in the data set with SK-N-MC [2] of 12.5 µM.
With `CN(C)C(=S)N/N=C/c1c(O)ccc2cccnc12`, the Activity in the data set with SK-N-MC [1] turned out to be 18%; in the data set with SK-N-MC [8] it was 33%. In addition, the IC50 in the data set on SK-N-MC [2] was 0.11 µM; in the data set with HCT-116 [4], over 25 µM; in the data set on HCT-116 [5], 20.8 µM; in the data set on NHDF, 14.9 µM. Further, the selectivity ratio in data set [3] was determined as 131.
As to `CN(C)C(=S)NN=C(c1ccccn1)c1ccccn1`, the IC50 was found to be 0.014 µM in the data set on SK-N-MC [2], 0.005 µM in the data set with HCT-116 [4], 0.002 µM with HCT-116 [5] and 15.4 µM in the data set on NHDF. The results for the “fold change (FC)” value with HCT-116 [6], with HCT-116 [9] and in the data set with HCT-116 [7] were 0.8541, 0.1922 and 1.0629, respectively.
`CCNC(=S)N/N=C/c1ccc2cccc(O)c2n1`: the Activity with SK-N-MC [1] is given as 49%. For the same compound, the half-maximal inhibitory concentration (IC50) with SK-N-MC [2] was over 12.5 µM; in the data set with HCT-116 [4] it was 3.15 µM; in the data set with HCT-116 [5] it was 2.62 µM; with NHDF, over 25 µM. Besides, in the data set on SK-N-MC [8], the outcome was inactive.
Regarding `CN(C)C(=S)N/N=C/c1ccc2cccc(O)c2n1`, the Activity was determined as 14% in the data set on SK-N-MC [1] and 33% in the data set on SK-N-MC [8]. Also, the 50% inhibitory concentration (IC50) in the data set with SK-N-MC [2] was 9.69 µM; in the data set with HCT-116 [4], 0.27 µM; in the data set on HCT-116 [5], over 15 µM; in the data set with NHDF, 15.8 µM.
In the data set with SK-N-MC [2], `O=C(N/N=C/c1c(O)ccc2ccccc12)c1ccncc1` returned a concentration for half-maximal inhibition (IC50) of 1.3 µM.
Consider `CNC(=S)N/N=C/c1c(O)ccc2cccnc12`, for which the “fold change (FC)” value in the data set on HCT-116 [10] turned out to be 0.014; in the data set with HCT-116 [11], 0.05; in the data set with HCT-116 [12], 0; in the data set with HCT-116 [13] it was 0; with HCT-116 [14], 0.004; in the data set with HCT-116 [15] it was 0.041. In addition, the “fold change (FC)” value amounted to 0.034 in the data set on HCT-116 [16], 0.039 in the data set on HCT-116 [17], 0.06 in the data set on HCT-116 [18] and 0.012 in the data set with HCT-116 [19]. The Activity worked out at 45% in the data set on SK-N-MC [1] and 33% in the data set on SK-N-MC [8]. The IC50 is 0.62 µM with SK-N-MC [2], 8.06 µM in the data set with HCT-116 [4], over 25 µM in the data set on HCT-116 [5] and over 25 µM in the data set on NHDF.
Turning to `CCNC(=S)N/N=C/c1c(O)ccc2cccnc12`, the Activity is 24% in the data set with SK-N-MC [1] and 33% with SK-N-MC [8]. The IC50 in the data set with SK-N-MC [2] was 0.19 µM; in the data set on HCT-116 [4], over 25 µM; in the data set with HCT-116 [5], over 25 µM; in the data set with NHDF, over 25 µM.
With `CNC(=S)N/N=C/c1ccc2ccccc2n1`, the Activity with SK-N-MC [1] is on record as 49%. For the same compound, the results for the half-inhibitory concentration (IC50) in the data set on SK-N-MC [2], in the data set on HCT-116 [4] and in the data set with HCT-116 [5] were over 12.5 µM, over 25 µM and over 25 µM, respectively.
